Shown are actives, neighbours in structure and some others; about 2% of the full set was active somewhere.
C8 TRAIL sens: caspase-8 TRAIL sensitization. NB7+C8 cells + TRAIL, ATPlite viability luminescence. inhibition (viability loss, TRAIL sensitization), % at 10 µM. actives 1% (n = 360,000). AID 624354;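 active = compounds causing at least 50% loss of cell viability in the single-dose screen, relative to plate controls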
PPC-1+TRAIL kill: PPC-1 cancer cell killing with TRAIL present | PPC-1 cells + TRAIL, ATPLite viability luminescence | cell killing (% activity), % at 4 µM or 5 µM | actives 0.41% (n = 220,000) | AID 1443;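 active = cell killing above 50% in the first pass at 4 µM, then a duplicate retest at 5 µM averaging 50% or more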;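 note: plate controls were cells with TRAIL plus DMSO for no effect and medium-only wells lacking cells for full effect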
FLuc inh counter: Photinus pyralis luciferase inhibition counter-screen; P08659; ATPLite firefly luciferase biochemical luminescence, 10 min; inhibition, % at 10 µM; actives 1.5% (n = 200,000);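 active = inhibition above about 50% when tested at 10 µM, limit read from the data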
Target sequence (P08659 whole entry, looked up): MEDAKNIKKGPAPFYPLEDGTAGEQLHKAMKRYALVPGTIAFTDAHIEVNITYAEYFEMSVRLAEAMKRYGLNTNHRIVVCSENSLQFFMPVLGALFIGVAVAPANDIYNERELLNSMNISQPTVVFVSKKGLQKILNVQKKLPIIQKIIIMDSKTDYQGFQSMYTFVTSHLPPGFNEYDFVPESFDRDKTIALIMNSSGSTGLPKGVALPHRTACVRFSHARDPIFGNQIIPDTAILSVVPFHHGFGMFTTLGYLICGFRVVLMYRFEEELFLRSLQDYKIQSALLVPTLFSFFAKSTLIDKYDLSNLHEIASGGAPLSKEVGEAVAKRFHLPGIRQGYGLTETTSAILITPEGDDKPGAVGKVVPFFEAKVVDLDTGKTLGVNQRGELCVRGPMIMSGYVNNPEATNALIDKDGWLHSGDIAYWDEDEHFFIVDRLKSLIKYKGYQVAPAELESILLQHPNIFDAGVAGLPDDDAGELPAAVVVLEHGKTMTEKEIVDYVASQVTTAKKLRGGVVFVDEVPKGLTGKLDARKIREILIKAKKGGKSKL
HSP90 inh: blocks HSP90-mediated luciferase refolding in reticulocyte lysate | Rabbit reticulocyte lysate, luciferase refolding luminescence, 3 h | inhibition, % at 5.6 µM | actives 0.91% (n = 290,000);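 active = inhibition above the screen-wide mean plus 3 SD, computed separately per campaign, cut at about 16% in these data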;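 note: 0% = DMSO wells and 100% = 60 µM geldanamycin wells; inhibitors lower the luminescence because luciferase stays unfolded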
FLuc stim CS: firefly luciferase counter-screen for stimulation assays; P08659; ATPlite luciferase biochemical, luminescence, 10 min; 0 = ATP-free wells, 1 = DMSO control; activation factor at 10 µM; 200,000 tested, under 10 active; AID 1027;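 active = luciferase activation factor, scaled between plate controls, of at least 2 with compound at 10 µM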
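test system = cell-free luciferase reagent | medium = PBS as buffer for the ATP substrate | dosing = test compounds dosed from 2 mM stocks in 100% DMSO | incubation = 10 min at ambient temperature | detection = luminescence measurement of luciferase light output | benchmarks = low control with PBS replacing ATP, high control enzyme plus ATP without compound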
PPC1 cytotox: kills PPC-1 cells; AID 1447; actives 50% (n = 1,200); shares compounds with PPC-1+TRAIL kill; PPC-1 viability, ATPlite luminescence, overnight; cytotoxicity, % at 5 µM;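 active = reconfirmed compounds whose average cytotoxicity reaches 50% or more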;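 note: 0% = DMSO-treated cells and 100% = wells holding medium but no cells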
* = called active by the depositor; x = not tested or not shown.

SMILES | C8 TRAIL sens | PPC-1+TRAIL kill | FLuc inh counter | HSP90 inh | FLuc stim CS | others
CC(C)N1CCN(Cc2cc3c(cc2Cl)OCO3)CC1CCO (stereo unspecified) | -3 | -63 | x | 2 | x
CCCCNC(=O)NC(C(N)=O)P(=O)(OCC)OCC (stereo unspecified) | -26 | -4 | x | 6 | x
COc1ccccc1CCNC(=O)CCC(=O)N1CC2C[C@@H](C1)Cn1c2cccc1=O | 15 | x | x | -6 | x
Cc1ccc(-c2cc(-c3ccc(C)cc3)[n+](-c3ccc(C(=O)O)cc3)c(-c3ccc(C)cc3)c2)cc1 | 4 | x | x | x | x
O=c1c2ccccc2[se]n1-c1ccccc1 | -9 | 21 | 96* | 0 | 0
COCCO[C@H]1CC[C@@]2(C)C(=CCC3C2CC[C@@]2(C)C3CC[C@]2(C)O)C1 (stereo partly specified) | 9 | x | x | x | x
N#CC(C#N)=Cc1ccc(C=C(C#N)C#N)cc1 | -1 | 16 | x | 49* | x
C[C@@H]([C@@H](O)c1ccccc1)N(C)C(=O)Cc1ccccc1 | -13 | x | x | x | x
Cn1cccc1/C=C1/C(=O)NC(=S)N(Cc2ccc(F)cc2)C1=O | 11 | 3 | x | 2 | x
CC(C)N(C(=O)CCl)c1ccccc1 | 91* | x | x | x | x
Cc1cc(C(=O)CS(=O)(=O)c2ccccc2)cc(C)c1OC(=O)N(C)C | 37 | 35 | 78* | 2 | 0.2
O=C(O)c1ccc(-[n+]2c(-c3ccccc3)cc(-c3ccccc3)cc2-c2ccccc2)cc1 | 4 | x | x | x | x
O=C1C2CCCN2C(c2cccnc2)N1c1nccs1 (stereo unspecified) | -11 | 3 | -4 | 3 | 1
Cc1cccc(CN(C)C)c1OC(=O)N(C)C | -4 | 1 | 0 | 0 | 1 | PPC1 cytotox=8
O=c1[nH]c2ccccc2n1C1CCN(C(c2cccc3ccccc23)c2nnnn2-c2ccc3c(c2)OCCO3)CC1 (stereo unspecified) | 19 | x | x | x | x
CCOC(=O)[C@]12Cc3cc(Cl)ccc3[C@H]1N(CC(=O)OC)C(=O)c1ccccc12 | 58* | x | x | x | x
O=c1[nH]c2ccccc2n1C1CCN(C(CCc2ccccc2)c2nnnn2Cc2ccccc2)CC1 (stereo unspecified) | 91* | x | x | x | x
CCOc1ccc(C2CC(c3c(O)n(C)c(=O)n(C)c3=O)=NN2)cc1 (stereo unspecified) | 74* | 69* | x | -1 | x | PPC1 cytotox=71*
COc1ccc(C(c2nnnn2-c2ccc(OC)cc2)N2CCC(n3c(=O)[nH]c4ccccc43)CC2)cc1 (stereo unspecified) | 14 | x | x | x | x
O=[N+]([O-])c1ccc(O)c([N+](=O)[O-])c1 | -5 | x | x | x | x
Cc1cc(N2CCCC2)ccc1C=C(C#N)C#N | -4 | -3 | -3 | 2 | 1
COc1ccc(C[C@H]2NC[C@H](O)[C@H]2OC(C)=O)cc1 | 86* | x | x | x | x
COCCn1c(O)c(/C=N/NC(=O)CSC(=S)N2CCCC2)c(=O)[nH]c1=S | -11 | x | x | x | x
CN1C(=O)C(C2c3ccccc3C(=O)N2Cc2ccccc2)C(=O)N(C)C1=O (stereo unspecified) | -5 | -3 | 3 | -1 | 1 | PPC1 cytotox=-4
CN1CCN(c2ccc([N+](=O)[O-])c3no[n+]([O-])c23)CC1 | 95* | 78* | x | 5 | x | PPC1 cytotox=80*
SMILES | C8 TRAIL sens | PPC-1+TRAIL kill | FLuc inh counter | HSP90 inh | FLuc stim CS | others
CCOC(=O)[C@]12Cc3cc(Cl)ccc3[C@H]1N(C(C)C)C(=O)c1ccccc12 | 71* | x | x | x | x
Cc1ccc2nc(N3CCN(C)CC3)[nH]c2c1 | -3 | 6 | 4 | -4 | 1 | PPC1 cytotox=14
CNc1ccc2oc(C[C@H]3O[C@@]4(CC[C@H]3C)O[C@H]([C@H](C)C(=O)c3ccc[nH]3)[C@H](C)C[C@H]4C)nc2c1C(=O)O | 83* | 44 | x | x | x | PPC1 cytotox=49
COC[C@]12CN(C)C3C4[C@H](OC)[C@H]1C3([C@@H](OC)C[C@H]2O)[C@@H]1C[C@@]2(O)[C@H](OC(=O)c3ccccc3)[C@@H]1[C@]4(OC(C)=O)[C@@H](O)[C@@H]2OC | -4 | x | x | x | x
O=C1NC(=O)N(c2ccccc2)C(=O)/C1=C/C=C/c1ccco1 | 0 | 24 | x | 2 | x
O=C1CC(=O)N(c2ccccc2)C(=O)N1 | -3 | x | x | x | x
Cc1cc([N+](=O)[O-])c2ccccc2[n+]1[O-] | 33 | 94* | x | 4 | x | PPC1 cytotox=91*
C=C(C=O)C[C@@H]1C[C@H](O)C2OC3C[C@]4(C)OC5/C=C\CC6OC7C(CC=CCC6OC5CCCC4OC3CC2O1)OC1CC2OC3CC(=O)OC3C[C@@H](C)C[C@@]2(C)OC1C[C@@H]7C (stereo partly specified) | x | 78* | x | x | x | PPC1 cytotox=77*
O=C(N/N=C/c1c(O)n(C2CC2)c(=S)[nH]c1=O)c1ccccc1O | -3 | 18 | 33 | -1 | 0.7
Cc1c(N)c(C)c([N+](=O)[O-])c(C)c1[N+](=O)[O-] | 2 | 7 | -8 | -1 | 1.1
CC(C)N1CCN(Cc2ccc3c(c2)OCCO3)CC1CCO (stereo unspecified) | -6 | -9 | -5 | -9 | 1.1 | PPC1 cytotox=-6
O=C1C(=O)c2ccccc2-c2ccccc21 | 95* | 68* | -1 | 11 | 1 | PPC1 cytotox=63*
CN1CCN(Cc2nc3ccccc3n2C)CC1 | -19 | -12 | -8 | 1 | 1.1
Cc1cc(/C=C2/C(=O)NC(=O)N(C)C2=O)c(C)n1-c1ccccc1 | -2 | 5 | 62* | 4 | 0.4
COc1ccc(C(CC(=O)N2CCC3(CC2)OCCO3)NS(=O)(=O)c2ccc(OC)cc2)cc1 (stereo unspecified) | 1 | 54* | -7 | -2 | 1.1
Cc1c(C)c2ccc(OCC(=O)N3C[C@H]4C[C@@H](C3)c3cccc(=O)n3C4)c(C)c2oc1=O | 5 | x | x | 1 | x
CC(C)(C)C(=O)O[C@H]1CC[C@@]2(C)C(=CC(=O)C3C2CC[C@]2(C)C(=O)[C@@H](F)CC32)C1 (stereo partly specified) | 33 | x | x | x | x
O=c1[nH]c2ccccc2n1C1CCN(C(c2cccc3ccccc23)c2nnnn2Cc2ccccc2)CC1 (stereo unspecified) | 34 | x | x | x | x
